Measurements taken from ChEMBL document CHEMBL3774363, “Potent Triazole Bisphosphonate Inhibitor of Geranylgeranyl Diphosphate Synthase” (ACS Med Chem Lett, 2015).
pEC50, pIC50: −log10 of the molar value. Activity calls are given as the source filed them. The calls are words filed in the database; no cut-off is given here.

Columns and labels:
[1] = molecular target: T1, Geranylgeranyl pyrophosphate synthase (Homo sapiens) (UniProt O95749); experiment: Inhibition of GGDPS in human RPMI8226 cells assessed as disruption of Rap1a geranylation after 48 hrs by immunoblot analysis; assay type: cell-based; conditions: RPMI-8226
T1 sequence (whole entry): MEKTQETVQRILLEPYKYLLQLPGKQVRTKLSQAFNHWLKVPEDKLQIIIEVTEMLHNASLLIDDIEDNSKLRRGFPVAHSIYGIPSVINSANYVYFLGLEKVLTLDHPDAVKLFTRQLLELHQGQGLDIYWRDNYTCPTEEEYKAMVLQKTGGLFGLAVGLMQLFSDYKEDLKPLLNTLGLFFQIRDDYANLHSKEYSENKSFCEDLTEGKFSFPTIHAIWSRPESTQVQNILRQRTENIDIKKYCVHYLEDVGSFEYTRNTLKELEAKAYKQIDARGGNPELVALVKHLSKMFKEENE
How it was run: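 RPMI-8226 human myeloma cells incubated 48 h with or without compound, with lovastatin (10 μM) as positive control. Cells were lysed in RIPA buffer and immunoblotted with an antibody that detects only unmodified Rap1a, with β-tubulin as loading control. The value is the lowest concentration at which disruption was seen; blots are representative of two independent studies.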

[2] = molecular target: T2, Geranylgeranyl pyrophosphate synthase (Homo sapiens, UniProt O95749); experiment: Inhibition of recombinant GGDPS (unknown origin) assessed as radiolabeled GGPP formation preincubated for 10 mins followed by addition of 10 uM FPP substrate and [14C]IPP for 30 mins by liquid scintillation counter analysis
T2 sequence (O95749 whole entry): T1 sequence (whole entry)

[3] = Cytotoxicity against human RPMI8226 after 48 hrs by MTT assay; assay type: functional; conditions: RPMI-8226, 48 h
[4] = organism: Homo sapiens; experiment: Selectivity index, ratio of IC50 for FDPS (unknown origin) to IC50 for GGDPS (unknown origin)
[5] = molecular target: T1, Geranylgeranyl pyrophosphate synthase (Homo sapiens); experiment: Inhibition of GGDPS in human RPMI8226 cells assessed as disruption of Rap1a geranylation at 50 nM after 48 hrs by immunoblot analysis; conditions: RPMI-8226
[6] = molecular target: T3, Farnesyl pyrophosphate synthase (Homo sapiens, UniProt P14324); experiment: Inhibition of recombinant FDPS (unknown origin) assessed as radiolabeled FPP formation preincubated for 10 mins followed by addition of 10 uM GPP substrate and [14C]IPP for 30 mins by liquid scintillation counter analysis
T3 sequence (P14324 whole entry): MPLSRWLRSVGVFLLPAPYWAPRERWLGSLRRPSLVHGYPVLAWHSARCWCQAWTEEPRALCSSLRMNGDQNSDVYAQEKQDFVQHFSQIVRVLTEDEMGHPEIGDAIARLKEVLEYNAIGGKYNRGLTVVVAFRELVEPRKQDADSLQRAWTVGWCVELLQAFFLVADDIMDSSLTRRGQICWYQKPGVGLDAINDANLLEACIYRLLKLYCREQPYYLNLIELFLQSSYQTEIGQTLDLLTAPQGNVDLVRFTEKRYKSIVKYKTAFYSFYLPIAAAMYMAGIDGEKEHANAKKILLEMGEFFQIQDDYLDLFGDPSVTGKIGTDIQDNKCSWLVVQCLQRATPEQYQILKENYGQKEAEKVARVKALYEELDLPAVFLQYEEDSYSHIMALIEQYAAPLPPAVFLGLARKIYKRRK

Row | Compound | Activity [1] [µM] | pIC50 [2] | pEC50 [3] | Ratio IC50 [4] | inhibition [5] | pIC50 [6]
1 | CC(C)=CCC/C(C)=C/CCn1cc(CC(P(=O)(O)O)P(=O)(O)O)nn1 | 0.05 | 7.35 | 6.72 | 620 | Active | 4.55
2 | CC(C)=CCCn1cc(CC(P(=O)(O)O)P(=O)(O)O)nn1 | 5 | 6.37 | 4.82 | 15 |  | 5.18
3 | CC(C)=CCC/C(C)=C/CC(Cc1cn(CCC=C(C)C)nn1)(P(=O)(O)O)P(=O)(O)O | 0.5 | 6.42 | 6.00 | 34 |  | 4.89
